In ChEMBL document CHEMBL2203205 (Eur J Med Chem, 2012):

How the values were obtained:
[1] = AUC in Sprague-Dawley rat at 3 mg/kg, iv; type: ADME, organism-based; set-up: dose 3 mg/kg, route intravenous; conditions: plasma
Method in brief: (§1)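 Male Sprague-Dawley rats dosed intravenously (3 mg/kg) and orally (10 mg/kg). PK parameters came from non-compartmental analysis of plasma concentration vs time curves.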

[2] = target: T1, Alpha-1D adrenergic receptor (Homo sapiens, UniProt P25100); assay: Inhibition of alpha1D adrenergic receptor
T1 sequence (P25100 whole entry): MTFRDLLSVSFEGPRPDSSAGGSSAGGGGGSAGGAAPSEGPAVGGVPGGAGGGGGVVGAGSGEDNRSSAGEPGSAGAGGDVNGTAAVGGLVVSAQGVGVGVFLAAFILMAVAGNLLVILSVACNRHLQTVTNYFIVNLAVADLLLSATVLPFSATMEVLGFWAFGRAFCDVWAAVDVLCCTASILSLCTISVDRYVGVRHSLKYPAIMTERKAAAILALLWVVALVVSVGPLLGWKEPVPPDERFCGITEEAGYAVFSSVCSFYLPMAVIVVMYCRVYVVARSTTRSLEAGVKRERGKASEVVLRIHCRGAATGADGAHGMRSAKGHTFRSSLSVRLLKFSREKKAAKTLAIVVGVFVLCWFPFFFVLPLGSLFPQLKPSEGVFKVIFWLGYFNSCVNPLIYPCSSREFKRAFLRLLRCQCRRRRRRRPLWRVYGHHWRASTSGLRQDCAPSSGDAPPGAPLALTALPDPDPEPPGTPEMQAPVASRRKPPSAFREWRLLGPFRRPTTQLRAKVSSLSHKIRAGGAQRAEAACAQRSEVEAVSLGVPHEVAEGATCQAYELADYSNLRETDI
Method in brief: (§2)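 Radioligand competition binding, run first as a single-concentration broad screen at […], then as concentration-response for follow-up targets, with the reference compound tested in parallel. Specific binding is total minus binding in excess unlabelled ligand, expressed as % of control specific binding. IC50 and Hill coefficient come from non-linear Hill-equation regression of competition curves built from mean replicate values.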

[3] = target: T2, Voltage-gated inwardly rectifying potassium channel KCNH2 (Homo sapiens, UniProt Q12809); assay: Displacement of [3H]astemizole from human recombinant ERG expressed in HEK293 cells; type: cell-based
Method in brief: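 Binding was run in human recombinant HEK-293 cells with [3H]astemizole at 2 nM, incubated 75 min at 22 °C, with astemizole as reference. Nonspecific binding was taken with excess unlabelled ligand. Results were given as percent inhibition of control specific binding.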

[4] = target: T2, Voltage-gated inwardly rectifying potassium channel KCNH2; assay: Inhibition of human recombinant ERG expressed in HEK293 cells after 5 to 10 mins by conventional whole-cell patch clamp assay; type: cell-based
Method in brief: (§3)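 Conventional whole-cell patch clamp on HEK-293 cells stably expressing hERG, cultured 1–7 days in DMEM/GlutaMax-1 + 10% FBS on collagen-coated dishes. Holding potential was −80 mV. Compound was superfused 5–10 min per concentration at rt (22–24 °C). Tail current amplitude was measured before and after superfusion. IC50 came from a logistic fit of the concentration-response.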

[5] = target: T3, Alpha-2C adrenergic receptor (Homo sapiens, UniProt P18825); assay: Inhibition of alpha2C adrenergic receptor; method in brief: as §2
T3 sequence (P18825 whole entry): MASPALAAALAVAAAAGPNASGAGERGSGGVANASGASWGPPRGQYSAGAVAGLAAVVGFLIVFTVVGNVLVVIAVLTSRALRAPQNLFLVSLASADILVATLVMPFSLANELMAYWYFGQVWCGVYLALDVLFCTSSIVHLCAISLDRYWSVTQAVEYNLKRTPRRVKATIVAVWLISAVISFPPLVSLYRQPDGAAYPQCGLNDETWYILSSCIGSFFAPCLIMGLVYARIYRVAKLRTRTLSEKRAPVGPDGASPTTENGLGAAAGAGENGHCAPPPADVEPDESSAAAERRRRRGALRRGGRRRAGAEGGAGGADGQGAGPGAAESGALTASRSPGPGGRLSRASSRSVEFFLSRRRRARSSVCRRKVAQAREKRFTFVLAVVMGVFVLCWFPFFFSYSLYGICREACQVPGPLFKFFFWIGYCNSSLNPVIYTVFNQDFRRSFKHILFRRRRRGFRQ

Rattus norvegicus = assay: Analgesic activity in rat L5 and L6 spinal nerve ligation model assessed as reversal of thermal hyperalgesia at 30 mg/kg, ip after 60 mins; type: functional; conditions: route intraperitoneal
[6] = target: T4, Alpha-2A adrenergic receptor (Homo sapiens, UniProt P08913); assay: Inhibition of alpha2A adrenergic receptor; method in brief: as §2
T4 sequence (P08913 whole entry): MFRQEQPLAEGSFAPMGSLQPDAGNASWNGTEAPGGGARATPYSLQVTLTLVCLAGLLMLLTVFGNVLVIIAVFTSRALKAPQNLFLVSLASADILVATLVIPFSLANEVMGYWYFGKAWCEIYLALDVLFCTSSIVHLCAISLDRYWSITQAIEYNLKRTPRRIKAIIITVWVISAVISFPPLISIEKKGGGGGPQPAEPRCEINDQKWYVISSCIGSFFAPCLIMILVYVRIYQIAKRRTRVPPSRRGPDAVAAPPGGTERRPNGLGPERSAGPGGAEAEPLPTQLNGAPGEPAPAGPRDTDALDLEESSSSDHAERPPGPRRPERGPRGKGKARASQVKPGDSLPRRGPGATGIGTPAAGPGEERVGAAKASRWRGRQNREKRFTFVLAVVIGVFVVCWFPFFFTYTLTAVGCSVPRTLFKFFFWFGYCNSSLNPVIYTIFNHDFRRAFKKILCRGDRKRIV

[7] = target: Muscarinic acetylcholine receptor M3 (Homo sapiens, UniProt P20309); assay: Inhibition of muscarinic M3 receptor; method in brief: as §2
[8] = target: T5, Muscarinic acetylcholine receptor M1 (Homo sapiens, UniProt P11229); assay: Inhibition of muscarinic M1 receptor; method in brief: as §2
T5 sequence (P11229 whole entry): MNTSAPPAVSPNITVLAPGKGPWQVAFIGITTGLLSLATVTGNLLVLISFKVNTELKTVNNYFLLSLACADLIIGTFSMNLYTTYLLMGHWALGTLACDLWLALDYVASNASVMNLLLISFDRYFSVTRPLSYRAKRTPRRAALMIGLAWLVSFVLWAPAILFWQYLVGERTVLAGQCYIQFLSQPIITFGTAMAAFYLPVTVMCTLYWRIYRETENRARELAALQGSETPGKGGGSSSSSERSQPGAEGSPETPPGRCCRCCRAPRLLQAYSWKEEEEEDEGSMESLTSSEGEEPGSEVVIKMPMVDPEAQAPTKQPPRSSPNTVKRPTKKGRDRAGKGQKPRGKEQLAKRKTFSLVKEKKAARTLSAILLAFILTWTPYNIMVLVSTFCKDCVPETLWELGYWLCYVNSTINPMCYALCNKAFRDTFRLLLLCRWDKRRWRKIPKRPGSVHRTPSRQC

[9] = Half life in Sprague-Dawley rat at 10 mg/kg, po; type: ADME, organism-based; set-up: dose 10 mg/kg, route oral; conditions: in vivo; method in brief: as §1
[10] = Clearance in Sprague-Dawley rat at 3 mg/kg, iv; type: ADME, organism-based; set-up: dose 3 mg/kg, route intravenous; conditions: in vivo; method in brief: as §1
[11] = Cmax in Sprague-Dawley rat at 10 mg/kg, po; type: ADME, organism-based; set-up: dose 10 mg/kg, route oral; conditions: in vivo; method in brief: as §1
[12] = Tmax in Sprague-Dawley rat at 10 mg/kg, po; type: ADME, organism-based; set-up: dose 10 mg/kg, route oral; conditions: in vivo; method in brief: as §1
[13] = target: T2, Voltage-gated inwardly rectifying potassium channel KCNH2; assay: Inhibition of human recombinant ERG expressed in HEK293 cells up to 100 uM after 5 to 10 mins by conventional whole-cell patch clamp assay; type: cell-based; method in brief: as §3

T2 sequence (Q12809 whole entry): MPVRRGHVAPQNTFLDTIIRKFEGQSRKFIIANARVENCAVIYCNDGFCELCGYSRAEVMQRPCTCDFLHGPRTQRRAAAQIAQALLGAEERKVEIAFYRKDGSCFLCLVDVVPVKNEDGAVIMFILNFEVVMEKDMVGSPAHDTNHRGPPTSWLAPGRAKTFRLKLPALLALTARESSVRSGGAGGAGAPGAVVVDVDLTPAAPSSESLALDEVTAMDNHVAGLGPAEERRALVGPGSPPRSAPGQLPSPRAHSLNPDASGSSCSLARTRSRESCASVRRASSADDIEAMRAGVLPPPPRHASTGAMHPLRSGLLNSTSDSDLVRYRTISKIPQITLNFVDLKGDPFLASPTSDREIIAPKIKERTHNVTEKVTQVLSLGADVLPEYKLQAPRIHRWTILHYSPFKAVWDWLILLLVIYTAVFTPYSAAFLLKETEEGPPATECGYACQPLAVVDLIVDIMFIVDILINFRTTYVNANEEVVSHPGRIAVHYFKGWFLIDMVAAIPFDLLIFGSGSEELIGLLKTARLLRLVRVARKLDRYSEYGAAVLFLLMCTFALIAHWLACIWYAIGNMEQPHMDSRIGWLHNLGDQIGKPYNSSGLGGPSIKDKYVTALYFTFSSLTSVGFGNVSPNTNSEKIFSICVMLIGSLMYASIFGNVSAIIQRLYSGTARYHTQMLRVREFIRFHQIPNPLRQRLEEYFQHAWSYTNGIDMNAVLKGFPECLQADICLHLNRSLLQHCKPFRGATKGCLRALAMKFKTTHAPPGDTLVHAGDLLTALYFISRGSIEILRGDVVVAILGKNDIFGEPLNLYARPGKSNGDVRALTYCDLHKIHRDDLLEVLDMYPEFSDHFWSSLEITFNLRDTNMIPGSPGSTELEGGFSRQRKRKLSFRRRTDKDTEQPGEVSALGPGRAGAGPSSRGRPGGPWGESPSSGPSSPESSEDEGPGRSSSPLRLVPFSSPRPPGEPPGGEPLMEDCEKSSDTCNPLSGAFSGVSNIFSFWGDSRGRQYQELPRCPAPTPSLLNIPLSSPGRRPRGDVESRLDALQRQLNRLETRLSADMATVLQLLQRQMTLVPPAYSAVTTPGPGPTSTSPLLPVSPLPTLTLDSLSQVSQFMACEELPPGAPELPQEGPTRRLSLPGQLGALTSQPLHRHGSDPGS
Chain of Muscarinic acetylcholine receptor M3 (P20309 whole entry): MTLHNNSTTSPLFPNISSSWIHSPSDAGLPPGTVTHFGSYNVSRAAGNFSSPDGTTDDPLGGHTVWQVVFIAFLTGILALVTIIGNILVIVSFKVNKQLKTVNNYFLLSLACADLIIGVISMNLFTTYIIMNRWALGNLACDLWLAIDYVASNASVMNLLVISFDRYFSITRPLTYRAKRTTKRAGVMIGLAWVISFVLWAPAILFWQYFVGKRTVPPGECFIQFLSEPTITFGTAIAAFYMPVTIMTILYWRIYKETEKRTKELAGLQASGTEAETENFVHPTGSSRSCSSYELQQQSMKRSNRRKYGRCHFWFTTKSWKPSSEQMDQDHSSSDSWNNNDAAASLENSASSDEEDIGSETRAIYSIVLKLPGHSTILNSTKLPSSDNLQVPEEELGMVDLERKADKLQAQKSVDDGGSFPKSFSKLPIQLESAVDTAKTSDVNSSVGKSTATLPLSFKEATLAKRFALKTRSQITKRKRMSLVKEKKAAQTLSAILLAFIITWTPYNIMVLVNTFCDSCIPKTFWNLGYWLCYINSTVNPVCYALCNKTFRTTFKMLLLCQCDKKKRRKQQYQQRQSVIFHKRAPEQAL

AUC [1]: 95.2 ng·h/mL | IC50 [2]: 2.2 µM | IC50 [5]: 11 µM | IC50 [6]: 24 µM | IC50 [7]: 4.5 µM | IC50 [8]: 8.6 µM | half-life [9]: 12 h | clearance [10]: 420 mL/min/kg | Cmax [11]: 101 ng/mL | Tmax [12]: 2 h
Compound: N=C(Nc1ccc2c(c1)CCN2C1CCNCC1)c1cccs1
IC50 [3]: 160 µM | IC50 [4]: > 100 µM | Activity (Rattus norvegicus): 71% | inhibition (INH) [13]: Not Active
